# Test results: publication PMC6579116 (Macromolecular bioscience, 2019)
# Experiments:
# [1] = system: atherosclerosis in LDLR KO mice fed high fat diet; assay: Atherosclerosis treatment study; type: in vivo, mouse; conditions: both sexes; IV twice per week for 8 weeks
# Procedure, shortened: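 LDLR KO mice on high-fat diet (20% fat, 0.2% cholesterol, 34% sucrose) from 4 weeks of age. After 14 weeks on diet, IV injection under isoflurane (dorsal penile vein, males; retro-orbital, females) twice weekly for 8 weeks. […] Controls: PBS, scrambled PA. Aortic root sections stained with Oil Red O; plaque area/total root area. n=8–10 mice/group; ANOVA with post-hoc t-test.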
# [2] = Treatment study serum chemistry; type: in vivo, mouse; conditions: for Creatine: 6 mg/kg
# [3] = TEM analysis of nanofiber formation, diameter and length; type: physicochemical; conditions: 1 mM in PBS, 30 measurements from three images; for Length, Average / Length, Median: ImageJ
# Procedure, shortened: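 Nanofiber diameter and length were measured by hand on TEM images in ImageJ; overlapping fibers ruled out automated tracing.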
# [4] = male LDLR KO mice, IV twice per week for 8 weeks
Molecule,reversal of atherosclerosis from baseline levels [1],"liver toxicity: aspartate aminotransferase (AST) in the blood in comparison to PBS, male mice ([2]; mouse, in vivo, iv)","Diameter, Max. [3] [nm]","Diameter, Min. [3] [nm]","Length, Max. [3] [nm]","Length, Min. [3] [nm]","Length, Average [3] [nm]","Length, Median [3] [nm]","liver toxicity: aspartate aminotransferase (AST) in the blood in comparison to PBS, male mice [2, 4]","Creatine ([2]; mouse, in vivo, iv)"
"O=C(O)Cc1cccc(OCCCN(Cc2cccc(C(F)(F)F)c2Cl)CC(c2ccccc2)c2ccccc2)c1 [LXR, GW3965, reference compound]",approximately 5%,significantly elevated levels,–,–,–,–,–,–,–,–
C16-V2A2E2-C-DWFAKDYFKKAFVEEFAK-NH2 [Scr PA],–,–,18.3,8.8,1472.9,30.0,403.8,257.6,significantly elevated levels,0(0–0.1) 0(0–0.1) 0(0–0.1) U/L
C16-V2A2E2-G-DWFKAFYDKVAEKFKEAF-NH2 [ApoA1 PA],–,–,14.4,6.2,2183.3,39.4,626.9,615.9,Neither ApoA1-LXR PAs nor ApoA1 PAs increased AST levels,0(0–0.1) 0(0–0.1) 0(0–0.1) U/L
